Assay results as given in ChEMBL document CHEMBL4513216, “Probing the Open Global Health Chemical Diversity Library for Multistage-Active Starting Points for Next-Generation Antimalarials” (ACS Infect Dis, 2020).

Experiment: Toxicity liver stage against HepG2, at 10uM
Assay type: cell-based
Set-up: test concentration 10 uM, cell line HepG2-A16-CD81EGFP
Details: human, HepG2-A16-CD81EGFP cells; read-out: INHIBITION
Method in brief: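 Uninfected HepG2-A16-CD81EGFP cells, 3 × 10^3 per well, 1536-well, plated on prespotted compound at 10 μM final, parasite-free screening media added to match infected plates; puromycin 10 μM positive, DMSO 0.5% negative; run in parallel with 48 h PbLuc assay at 37 °C, 5% CO2; viability by CellTiter-Glo luminescence, normalized to controls.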

Row | Structure (SMILES) | cytotoxicity at 10 µM
1 | Cn1cncc1-c1nnc([C@H]2CCN(CC(C)(C)C)C2)o1 | 2.26%
2 | Cc1c(OCC(=O)NCc2ccccc2)c(=O)ccn1C | -49.9%
3 | Cc1ccc(S(=O)(=O)NCCOc2ccc3nnc(C)n3n2)s1 | -6.26%
4 | c1cc(-c2ccc3c(c2)CCC32CCNCC2)ccn1 | 8.86%
5 | CCC(C)n1c(SCC(=O)N2CCOCC2)nc2cc(C)[nH]c2c1=O (stereo not drawn) | 7.94%
6 | CCc1nn(-c2cc(Oc3cc(C)ccc3C)ncn2)c(N)c1C#N | 12.9%
7 | Cc1cc(C)n(CCCNc2ncnc3c2NC(=O)CN3)n1 | 8.71%
8 | Cc1csc2c(C3CCCN(C(=O)CCn4ccnc4)C3)nc(C)n12 (stereo not drawn) | 16.9%
9 | Cn1cc(CN2CCCCC2c2ccc(-c3cccc(Cl)c3)nc2)cn1 (stereo not drawn) | -8.51%
10 | Cc1nc2ccc(Cl)cn2c1CN1CCN(S(=O)(=O)N2CCCC2)CC1 | 16.6%
11 | Cc1csc(C(=O)N2CC[C@H](Oc3cccnc3C)[C@@H](O)CC2)c1 | -10.7%
12 | O=S(=O)(Cc1cccc(Cl)c1)CC(O)Cn1cccn1 (stereo not drawn) | -12.5%
13 | Cc1cnn(CC2CCN(CC(O)c3ccccc3Cl)CC2)c1 (stereo not drawn) | 4.51%
14 | CCN(CC)c1ncc(Cl)c(C(=O)NC2CC2)n1 | -33.5%
15 | c1cc2occc2c(N2CCCC(c3nncn3C3CC3)C2)n1 (stereo not drawn) | 1.97%
16 | COc1ccc2nc(C3CC3)cc(C(=O)NCc3noc(C)n3)c2c1 | 11.8%
17 | CC(C)(C)c1n[nH]c(C2CN(CCc3ccncc3)CCO2)n1 (stereo not drawn) | -12.3%
18 | O=c1ccncn1Cc1csc(C2CC2)n1 | -0.572%
19 | O=C(NCC1CCC2(CC1)OCCO2)c1ccncc1F | 14.4%
20 | CNC(=O)c1ccc(CNc2ccncc2Cl)cc1 | 17.7%
21 | Cc1nnc(C(C)Nc2cccc(COCC(F)(F)C(F)F)c2)o1 (stereo not drawn) | -1.2%

Row | Structure (SMILES) | cytotoxicity at 10 µM
22 | COc1ncccc1NC(=O)N1CCCC(CNC(=O)OC(C)(C)C)C1 (stereo not drawn) | -1.71%
23 | CC(=O)c1cccc(OCCCC(=O)N(C)CCC(F)(F)F)c1 | 4.33%
24 | OC(CN(Cc1ccccc1)Cc1cccnc1)c1cccs1 (stereo not drawn) | 4.01%
25 | Cc1cc(NC2CCc3ncnn3C2)n2ncnc2n1 (stereo not drawn) | -18.4%
26 | O=C(NCc1ccco1)N1CCC(n2ccc(C(F)(F)F)n2)CC1 | 12.2%
27 | Cn1nc2c(cc1=O)CN(Cc1nc(N)c3ccccc3n1)CC2 | -8.86%
28 | O=C(NC1CC1)c1cc(NC(=O)N2CCSCC2)ccc1Cl | -22.5%
29 | Cc1nc(C)n(CC2CCCN(CC(=O)Nc3cccnc3)C2)n1 (stereo not drawn) | -4.84%
30 | Cc1cc(C)cc(C(=O)NCc2ncnn2C)c1 | 4.64%
31 | Cn1cnnc1-c1ccnc(NCc2ccccc2)c1 | -4.98%
32 | CCS(=O)(=O)CC(=O)NCC1(c2c(F)cccc2F)CCCC1 | -3.32%
33 | CCN(Cc1ccccc1)C1CCN(c2cc(C)nn2C)C1=O (stereo not drawn) | -3.03%
34 | O=C(NCCOc1ccc(C(F)(F)F)cn1)c1ccoc1 | -10.1%
35 | CCc1nc(C)ncc1C(=O)N1CC(C)CN(C)c2ccccc21 (stereo not drawn) | 10.7%
36 | O=C(Nc1ccc(Cn2cccn2)cc1)N1CCC(CO)CC1 | 47.8%
37 | CCc1nc(Cn2c(=O)n(CC)c3ccccc32)no1 | -43.9%
38 | CC(Cn1ccnc1)NC(=O)N(C)Cc1ccsc1 (stereo not drawn) | 2.69%
39 | CCC(C)(COc1ncccc1Cl)NCC(=O)NCC(C)C (stereo not drawn) | -2.86%
40 | Cc1noc(CN2CCC(Cc3ccc(F)cc3)CC2)n1 | 11.3%
41 | Cc1ccc(-c2nc(CN(C)C3CCS(=O)(=O)C3)cs2)o1 (stereo not drawn) | -8.05%
42 | CNc1nc(CNC(=O)Nc2ccc(OC(C)C)cc2C)cs1 | 26.4%

Row | Structure (SMILES) | cytotoxicity at 10 µM
43 | O=C([C@@H]1CCO[C@@H]2CCN(CC3CC3)C[C@H]21)N1CCCC1 | -103%
44 | CCOCc1cnc2n1CCN(C(=O)c1ccccc1)C2C (stereo not drawn) | -103%
45 | CCOCc1cnc2n1CCN(C(=O)c1cn(C)c3ccccc13)C2C (stereo not drawn) | -108%
46 | COCC(=O)N1CCC2(CC1)CN(c1ncccn1)CCO2 | -67.3%
47 | Cc1cc(CN2CC[C@H]3C[C@@H](c4nccs4)O[C@@H]3C2)no1 | -84.8%
48 | COCC(=O)NCC[C@H]1CC(C)(C)Oc2ccccc21 | 3.3%
49 | COc1cccc(-c2ncc3c(n2)N(C)CCN(CCN(C)C)C3=O)c1 | -12.2%
50 | Cc1cnc(C)c(N2CCCC(CC3CC3)(C(=O)O)C2)n1 (stereo not drawn) | -6.09%
51 | CC(C)O[C@H]1CN(C(=O)CCN2CCCCO2)C[C@@H]1O | -7.12%
52 | CC(C)N1CCCn2nc(C(=O)NCCc3ccccn3)cc2C1 | -1.95%
53 | Cc1nc(CN2CCCC(CCc3ccccc3F)C2)c[nH]1 (stereo not drawn) | -6.55%
54 | NC1CCCCN(Cc2cc(C3CCCCC3)no2)C1 (stereo not drawn) | -14.1%
55 | CC1(C)CCN(Cc2ccccc2-c2nc(C(C)(C)C)cc(=O)[nH]2)C1 | -39.9%
56 | Cc1n[nH]c(C)c1-c1cc(-c2cccc(O)c2)nc(N)c1C#N | 26.9%
57 | CCc1cnc(C)nc1N1CCS(=O)(=O)CC1 | -43.3%
58 | COc1ccc(C(=O)NCC2CCCN(C3CCOCC3)C2)c(O)c1 (stereo not drawn) | 5.21%
59 | Cc1nc(C(=O)N2CCN(C(=O)N(C)C)[C@@H]3CS(=O)(=O)C[C@@H]32)cs1 | 4.96%
60 | O=S(=O)(c1ccc2c(c1)OCCO2)N1CCc2ccccc2C1 | -5.52%
61 | CSc1nccc(N2CCC(NCc3ccc4c(c3)OCO4)CC2)n1 | -3.4%
62 | c1ccc(-c2nc3c(c(NCCCn4cncn4)n2)CCNCC3)nc1 | -45.6%
63 | CN(CC1(CO)CCC1)c1nc2c(c(=O)[nH]1)Cc1ccccc1OC2 | -17.2%

Row | Structure (SMILES) | cytotoxicity at 10 µM
64 | COCCN1CC(C(=O)N(C)Cc2csc(C)n2)CC1=O (stereo not drawn) | 12.5%
65 | COc1ccc(CN2CCCC2)cc1Oc1cccc(C#N)n1 | 7.01%
66 | OC1CN(Cc2ccccc2)CCN(c2ccncc2)C1 (stereo not drawn) | -4.74%
67 | O=C(c1ccc(S(=O)(=O)NCCc2ccncc2)cc1)N1CCCC1 | 1.67%
68 | CCOC(=O)C1(Cc2cccc(OC)c2)CCN(Cc2ncc[nH]2)CC1 | -7.82%
69 | CN1CC[C@H](c2ccccc2)[C@@H]2[C@H]1CCCCN2C(=O)c1cnccn1 | -2.5%
70 | O=C(Cc1ccccc1Cl)N1CCN(CC(O)COCCO)CC1 (stereo not drawn) | 5.51%
71 | Cc1noc(C)c1CC(=O)N1CCCN(Cc2cscn2)CC1 | 2.45%
72 | COCCN1CCC(NCc2ccc(C#N)cc2)C1 (stereo not drawn) | -9.34%
73 | O=C(c1ccsc1)N1CCCC(c2cc(C(F)(F)F)[nH]n2)C1 (stereo not drawn) | -4.22%
74 | c1cnn(CC2CCCN2c2ncnc3ccsc23)c1 (stereo not drawn) | 9.12%
75 | CCN1CCN(c2ccc(CNC(=O)c3ccc(Cl)o3)cn2)CC1 | -0.433%
76 | O=C(NCCNc1ncccn1)N1CCN(Cc2cccnc2)CC1 | -3.71%
77 | CN1CC[C@]2(CN(CC3CCOC3)C[C@H]2c2ccccc2)C1=O (stereo partly drawn) | 0.619%
78 | COc1ncc(C2(O)CCN(Cc3ccc(F)c(F)c3)CC2)c(OC)n1 | -0.279%
79 | CS(=O)(=O)N1CCOCC12CCN(Cc1ccc(F)cc1)CC2 | 3.39%
80 | COCCN1CCC(c2nc3ccc(NC4CCC4)cn3n2)CC1 | -119%
81 | CNC(=O)c1cc2c(nc1N(C)C)CCN(c1ncc(C)cn1)CC2 | -119%
82 | CCN1CC2(CC1=O)CN(Cc1ccco1)CCN(C(=O)C(C)C)C2 (stereo not drawn) | -4.51%
83 | O=C1CCCC2=Nc3nonc3NC(c3ccc(Cl)cc3Cl)C12 (stereo not drawn) | 5.24%
